# Bioassay records deposited in PubChem BioAssay by several laboratories.
# An excerpt weighted towards active compounds, which were near 9.3% of everything screened.
# D1 mod – D1 dopamine receptor (human) allosteric modulation; HEK293 D1, CRE-luciferase, dopamine EC30 potentiation; actives deviate in either direction; B-score at 10 µM; 58,000 tested, 5.9% active; AID 641;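 active = luminescence count or its row- and column-corrected plate score outside the 99.7% band of the plate's sample wells, on either side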
# Target sequence (P21728 whole entry, looked up): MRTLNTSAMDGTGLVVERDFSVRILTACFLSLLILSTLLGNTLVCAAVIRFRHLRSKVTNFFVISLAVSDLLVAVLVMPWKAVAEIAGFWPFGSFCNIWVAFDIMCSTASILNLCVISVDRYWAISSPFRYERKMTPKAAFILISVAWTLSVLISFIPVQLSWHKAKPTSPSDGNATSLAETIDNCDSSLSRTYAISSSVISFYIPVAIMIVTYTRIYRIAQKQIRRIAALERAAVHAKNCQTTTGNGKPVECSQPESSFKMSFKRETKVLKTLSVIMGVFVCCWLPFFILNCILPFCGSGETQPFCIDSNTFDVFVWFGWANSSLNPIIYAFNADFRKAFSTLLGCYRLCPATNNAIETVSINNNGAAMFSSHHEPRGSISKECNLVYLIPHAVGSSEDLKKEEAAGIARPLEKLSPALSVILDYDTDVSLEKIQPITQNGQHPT
# E coli WT exp – E. coli BW25113 growth inhibition, expanded screen | OD600 absorbance | growth inhibition, % at 100 µM | 98,000 tested, 0.15% active;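 active = growth inhibition above about 50% at one test dose, limit read from the data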;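 note: growth measured after 20 h incubation at 37 °C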
# tolC growth inh – growth inhibitors of E. coli BW25113 tolC mutant | growth inhibition, % at 10 µM (by protocol) | OD615 | 65,000 tested, 2.2% active;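 active = growth inhibition at or above a cutoff equal to the mean over every tested compound plus 3 SD, cut at about 60% in these data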;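 note: growth measured after 20 h incubation at 37 °C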
#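 Test system: E. coli BW25113 ΔtolC::kan bacteria; incubation: 37 °C, 20 h exposure; medium: LB broth supplemented with 50 µg/mL kanamycin; read-out basis: percent growth inhibition; signal: A615 absorbance measurement; compound: 10 µM final, single dose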
# PostGolgi yeast – growth inhibition of a yeast mutant, post-Golgi transport screen | post-Golgi transport phenotypic cell assay | inhibition, % at 10 µM | 98,000 tested, 0.9% active | AID 739;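 note: yeast cells grown in 1536-well plates; yeast grown about 18 h at 30C before absorbance read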
# hDAT+cocaine – modulates human dopamine transporter uptake under cocaine | Q01959 | LLC-PK1 hDAT cells, [14C]-dopamine uptake with cocaine IC80; actives deviate in either direction | B-score at 10 µM | 110,000 tested, 1.3% active | AID 449768;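 active = Z score or B-score, a plate-position-corrected score, falls beyond the plate's 99.7% confidence bounds, in either direction; inactive = both scores lie inside the 99.7% bounds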
# PostGolgi ctrl – inhibits growth of the yeast control strain | efflux-deficient yeast background strain, growth absorbance A615, 16 h | inhibition, % at 10 µM | 98,000 tested, 5% active
# Hits are given with their value; 0 = inactive; - = no result given. Cut-off read from the data, not from the text of the source, unless noted: active = inhibition above about 30%; inactive = the rest.
SMILES,D1 mod,E coli WT exp,tolC growth inh,PostGolgi yeast,hDAT+cocaine,PostGolgi ctrl
Cc1ccccc1CS(=O)(=O)CCC(=O)NCCCN1CCN(c2ccccc2F)CC1,0,0,0,0,0,0
O=C(O)c1c(-c2ccccc2)c2oc3ccccc3c2[nH]c1=O,0,0,0,0,0,0
Cc1c(Cl)cccc1NC(=O)c1ccc(-n2ccnc2)nc1,-,0,-,0,0,33.9
CCOC(=O)C1CCCN(S(=O)(=O)c2cc(OCC(N)=O)c(C)cc2Cl)C1 (configuration not stated),0,0,0,0,0,33
COc1ccccc1C(=O)Nc1cc(-c2nn3c(C)nnc3s2)ccc1C,0,-,0,-,-,-
Cc1cc2ccccc2n1CCNC(=O)c1ccc(S(=O)(=O)N2CCCCC2)cc1,-,0,-,0,2.5,0
CC(=O)NC(CCS(C)(=O)=O)C(=O)Nc1cc(Cl)ccc1Cl (configuration not stated),0,0,0,0,0,32
CCCCCCn1c2c(c(=N)c3c1CCC3)CCC2,0,0,89.9,0,0,0
Cc1ccc(-c2nc(C#N)c(NCCc3ccccn3)o2)cc1,-,0,0,0,0,33
CCOC(=O)N1CCC(NC(=O)c2csc3c2CCCC3)CC1,-,0,0,0,0,0
Cc1cccc(S(=O)(=O)c2c(N)n(/N=C/c3cccnc3)c3nc4ccccc4nc23)c1,0,0,0,0,3.21,0
CCCCNC(=O)c1cc2n(n1)C(C(F)(F)F)CC(c1ccccc1)N2 (configuration not stated),-,0,0,0,0,34.9
CCCCN1CCc2c([nH]c3c(C)cccc23)C1=O,0,-,0,-,0,-
CC1=CC(C)(C)N2C(=O)C3(SCC(=O)N3c3ccc(F)cc3)c3cc(C)cc1c32 (configuration not stated),-,0,-,0,0,50.1
O=C1CC(N(CCc2ccccc2)C(=S)Nc2cc(Cl)ccc2Cl)C(=O)N1c1c(Cl)cccc1Cl (configuration not stated),-,0,-,0,0,0
CC(=O)N(Cc1ccc(F)cc1)C1=C(NCc2ccccc2)C(=O)c2ccccc2C1=O,-,0,-,0,-4.3,0
NC(=O)c1ccsc1NC(=O)C1CCCN1S(=O)(=O)c1ccc(Cl)cc1 (configuration not stated),-,0,0,0,0,36
O=S(=O)(NC1CCCCCC1)c1ccc(Br)s1,-,-,-,-,0,-
Cc1sc(NC(=O)c2oc3ccccc3c2C)c(C#N)c1C,0,0,0,0,0,0
O=C(Nc1ccc(Cl)cc1)N1CCSCC1,0,0,0,0,-,44
C/C(CCc1ccc2c(c1)OCO2)=N\N=C1\NC(=O)CC(C(=O)Nc2ccc(Cl)cc2)S1 (configuration not stated),-,0,-,0,0,0
CCn1c(SCC(=O)N/N=C/c2ccc(OC)c(OC)c2)nc2ccccc21,-,0,-,0,4.19,0
CCOc1ccc(NC(=O)N2CCC(C(=O)c3ccc(F)cc3)CC2)cc1,-,0,-,0,0,0
CCn1c(SCC(=O)N/N=C/C=C\c2ccccc2[N+](=O)[O-])nc2ccccc21,-,0,-,0,0,0
COc1cc(NC(=O)c2ccc(C)cc2)c(OC)cc1NC(=O)CN1CCCCC1,-,-,-,-,0,-
SMILES,D1 mod,E coli WT exp,tolC growth inh,PostGolgi yeast,hDAT+cocaine,PostGolgi ctrl
COc1cccc(NC(=O)CSc2nncn2N)c1,0,0,0,0,0,0
Cc1nc(Nc2ccncc2)c2oc3ccccc3c2n1,0,0,-,0,0,0
CC(C)c1nc(SCC(=O)c2ccccc2)c2c(=O)n(C)c(=O)n(C)c2n1,-,0,-,0,0,0
COc1cc(-c2nnc(SCC3(c4ccccc4)OCCO3)o2)cc(OC)c1OC,-,0,-,0,0,0
CCCN(CCC)S(=O)(=O)c1ccc(C(=O)N2CCCc3ccccc32)cc1,-,0,-,0,0,0
Cc1nn(Cc2ccc(F)cc2)c(C)c1NC(=O)c1cnn2c1NC(c1ccccc1)CC2C(F)(F)F (configuration not stated),-,0,-,0,0,0
Cc1nc2cc(CC(=O)O)ccc2o1,-,0,-,0,0,0
N#Cc1cnn(-c2nc(SCc3ccccc3)nc3sc4c(c23)CCCC4)c1N,-,0,0,0,0,34
COC(=O)CN1C2(C#N)CCCCC2CC2CCCCC21C#N (configuration not stated),-,0,0,0,0,0
Nc1nnc(SCc2ccc(Cl)cc2)s1,-,-,-,-,0,-
Cc1nn(-c2ccc(Cl)c(Cl)c2)c(=O)c2ccccc12,-,0,-,0,0,48.8
COc1ccc(OC)c(NC(=O)C(CCS(C)(=O)=O)NC(C)=O)c1 (configuration not stated),0,-,0,-,4.3,-
Cc1cc(NC(=O)CSc2nc(CC(C)(C)C)nc3c2c(=O)n(C)c(=O)n3C)no1,-,0,-,0,0,0
CCOc1ccccc1C(=O)Nc1cc(OC)ccc1OC,0,0,0,0,0,47.2
O=C(CN1CCN(c2ccccn2)CC1)Nc1ccc(Oc2ccccc2)cc1,0,0,0,58,0,0
CCSc1nnc(NC(=O)CSc2nc3c(c(=O)n2CC)SC(C)C3)s1 (configuration not stated),0,0,0,0,-,0
Cc1cc(=O)[nH]c(SCC(=O)c2ccc(C)c(C)c2)n1,0,0,0,87.1,0,0
NS(=O)(=O)c1cccnc1Nc1c(Cl)cccc1Cl,-,0,-,0,0,32
CCOC(=O)CNC(=O)c1ccccc1,-,0,-,0,0,0
COc1ccc(Nc2nnc(SCc3cc([N+](=O)[O-])cc4c3OCOC4)s2)cc1,-,0,-,0,0,0
O=C(CN(C(=O)c1ccccc1Cl)C1CCCCC1)Nc1ccc(Cl)c([N+](=O)[O-])c1,-,0,-,0,0,35.6
CCC(=O)Nc1cccc(NC(=S)NC(=O)c2ccccc2Cl)c1,-,0,-,0,2.7,0
Cc1ccc(S(=O)(=O)N2CCN(Cc3ccccc3C(F)(F)F)CC2)cc1,0,0,0,0,0,0
O=C(Nc1nc(-c2ccccc2)cs1)C1CCCCN1S(=O)(=O)c1ccc(Cl)cc1 (configuration not stated),-,0,-,0,0,57
Cc1ccc(N=C(NOCc2ccc(Cl)cc2Cl)c2nonc2N)c(C)c1,-,0,-,0,0,0
SMILES,D1 mod,E coli WT exp,tolC growth inh,PostGolgi yeast,hDAT+cocaine,PostGolgi ctrl
COc1ccc(Cl)cc1CSc1n[nH]c(C)n1,0,0,0,0,0,0
Cc1oc2c(CN(C)C)c(O)ccc2c(=O)c1-c1ccc2ccccc2n1,0,0,0,0,0,35
CCCOc1ccc(C(=O)Nc2ccc(Cl)cn2)cc1,-,0,-,0,0,0
COc1cc(NC(=O)Nc2cccc(Cl)c2)c(OC)cc1NC(=O)CN1CCCCC1,-3.96,0,0,0,0,0
Cc1nn2c(c1-c1ccc(Cl)cc1)N=C(c1ccco1)CC2c1ccccc1 (configuration not stated),-,0,-,0,0,34.8
COC(=O)c1ccc(OCC(O)CN(CC(C)C)CC(C)C)cc1 (configuration not stated),0,0,0,0,0,0
Cc1ccc(-c2nnc(Sc3nc4ccccc4o3)c3ccccc23)cc1,-,0,-,0,0,64
O=S(=O)(NCC(c1cccnc1)N1CCN(c2ccccc2)CC1)c1cc(F)ccc1F (configuration not stated),0,0,0,95,0,75
Oc1ccc(-c2[nH]ncc2-c2ccc(Cl)cc2)c(O)c1,0,0,100,0,0,0
COc1ccccc1N1CCN(C(c2ccc(Cl)cc2)c2nnnn2C(C)(C)C)CC1 (configuration not stated),0,0,66,0,0,44
